Data: ChEMBL document CHEMBL3352496, “Design, synthesis and evaluation of novel triazole core based P-glycoprotein-mediated multidrug resistance reversal agents” (Bioorg Med Chem, 2014)
Where a name gives a salt, the structure may show the parent alone.

Key:
[1] = Reversal of P-gp-mediated multidrug resistance in human K562/A02 cells assessed as reduction of adriamycin IC50 at 5 uM after 48 hrs by MTT assay; type: cell-based; details: K562/A02, 48 h
How it was run: (§1)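 MTT on K562/A02 cells exposed to a series of adriamycin concentrations, with or without modulator at 5 µM; 0.1% DMSO as solvent control. Reversal fold = adriamycin IC50 without modulator / IC50 with modulator.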

[2] = Resistance factor, ratio of adriamycin IC50 for human K562/A02 cells over-expressing Pgp to adriamycin IC50 for human K562/A02 cells over-expressing Pgp in presence of 5 uM compound; type: functional; how it was run: as §1
[3] = Reversal of P-gp-mediated multidrug resistance in human K562/A02 cells assessed as reduction of adriamycin IC50 at 2.5 uM after 48 hrs by MTT assay; type: cell-based; details: K562/A02, 48 h
How it was run: (§2)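 K562/A02 (P-gp-overexpressing) cells given graded adriamycin plus modulator at 2.5, 1.25, 0.625, 0.31, 0.156, 0.078 or 0.04 µM; verapamil 2.5 µM as positive control; adriamycin IC50 by MTT. Reversal fold = IC50 without modulator / IC50 with modulator. Two to three experiments, mean ± SEM.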

[4] = Resistance factor, ratio of adriamycin IC50 for human K562/A02 cells over-expressing Pgp to adriamycin IC50 for human K562/A02 cells over-expressing Pgp in presence of 2.5 uM compound; type: functional; how it was run: as §2
[5] = Reversal of P-gp-mediated multidrug resistance in human K562/A02 cells assessed as reduction of adriamycin IC50 at 5 uM incubated for 24 hrs prior to adriamycin treatment measured after 48 hrs by MTT assay; type: cell-based
How it was run: (§3)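 K562/A02 cells incubated 24 h with 5 µM modulator, verapamil or vehicle, then washed with growth medium. […] Reversal fold = IC50 without modulator / IC50 with modulator. Two to three experiments, mean ± SEM.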

[6] = Reversal of P-gp-mediated multidrug resistance in human K562/A02 cells assessed as reduction of adriamycin IC50 at 5 uM incubated for 24 hrs followed by adriamycin treatment post compound washout measured after 48 hrs by MTT assay; type: cell-based; how it was run: as §3
[7] = Reversal of P-gp-mediated multidrug resistance in human K562/A02 cells assessed as reduction of adriamycin IC50 at 5 uM incubated for 24 hrs followed by adriamycin treatment 6 hrs post compound washout measured after 48 hrs by MTT assay; type: cell-based; how it was run: as §3
[8] = Reversal of P-gp-mediated multidrug resistance in human K562/A02 cells assessed as reduction of adriamycin IC50 at 5 uM incubated for 24 hrs followed by adriamycin treatment 12 hrs post compound washout measured after 48 hrs by MTT assay; type: cell-based; how it was run: as §3
[9] = Resistance factor, ratio of adriamycin IC50 for human K562/A02 cells over-expressing Pgp to adriamycin IC50 for human K562/A02 cells over-expressing Pgp in presence of 5 uM compound incubated for 24 hrs prior to adriamycin treatment; type: functional; how it was run: as §3
[10] = Resistance factor, ratio of adriamycin IC50 for human K562/A02 cells over-expressing Pgp to adriamycin IC50 for human K562/A02 cells over-expressing Pgp in presence of 5 uM compound incubated for 24 hrs followed by adriamycin treatment post compound washout; type: functional; how it was run: as §3
[11] = Cytotoxicity against human K562/A02 cells at 5 uM after 48 hrs by MTT assay; type: cell-based; details: k562/a02, 48 h
How it was run: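 Adriamycin-selected K562/A02 cells given test compound alone at 5 µM for 48 h; cytotoxicity scored by MTT as intrinsic growth inhibition.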

[12] = Cytotoxicity against human K562/A02 cells after 48 hrs by MTT assay; type: functional, cell-based; details: K562/A02, 48 h

**Q.** For `COc1ccc(CCN(C)CCCC(C#N)(c2ccc(OC)c(OC)c2)C(C)C)cc1OC` (stereo not drawn) [VERAPAMIL], which IC50 [1] is on record?
**A.** 6.8 µM

**Q.** What about the “Ratio IC50” value [2] of the same compound?
**A.** 8.7

**Q.** And the IC50 [3]?
**A.** 15.9 µM

**Q.** And the “Ratio IC50” value [4]?
**A.** 3.4

**Q.** And the IC50 [5]?
**A.** 9.6 µM

**Q.** And the IC50 [6]?
**A.** 40.8 µM

**Q.** And the IC50 [7]?
**A.** > 80 µM

**Q.** What about the IC50 [8] of the same compound?
**A.** > 80 µM

**Q.** What about the “Ratio IC50” value [9] of the same compound?
**A.** 8.4

**Q.** And the “Ratio IC50” value [10]?
**A.** 1.9

**Q.** Which IC50 [1] does the source give for `COc1cc2c(cc1OC)CN(CCn1cc(COc3ccccc3NC(=O)c3ccc4ccccc4n3)nn1)CC2` here?
**A.** 5.21 µM

**Q.** And the “Ratio IC50” value [2]?
**A.** 10.4

**Q.** What about the Activity [11] of the same compound?
**A.** < 10%

**Q.** Which results are given for `COc1cc2c(cc1OC)CN(CCn1cc(COc3ccccc3NC(=O)c3cccc([N+](=O)[O-])c3)nn1)CC2`?
**A.** IC50 [1]: 15.1 µM; Ratio IC50 [2]: 3.6; Activity [11]: < 10%

**Q.** Which IC50 [1] does the source give for `COc1cc2c(cc1OC)CN(CCn1cc(COc3ccccc3NC(=O)c3cccc(Cl)c3)nn1)CC2` here?
**A.** 11 µM

**Q.** What about the “Ratio IC50” value [2] of the same compound?
**A.** 4.9

**Q.** And the Activity [11]?
**A.** < 10%

**Q.** What does the source list for `COc1cc2c(cc1OC)CN(CCn1cc(COc3ccccc3NC(=O)c3cccc(C)c3)nn1)CC2`?
**A.** IC50 [1]: 7.16 µM; Ratio IC50 [2]: 7.6; Activity [11]: < 10%

**Q.** For `COc1cc2c(cc1OC)CN(CCn1cc(COc3ccccc3NC(=O)c3cc(OC)c(OC)c(OC)c3)nn1)CC2`, which IC50 [1] is on record?
**A.** 3.23 µM

**Q.** And the “Ratio IC50” value [2]?
**A.** 16.8

**Q.** And the Activity [11]?
**A.** < 10%

**Q.** What does the source list for `COc1cc2c(cc1OC)CN(CCn1cc(COc3ccccc3NC(=O)c3ccc(C)cc3)nn1)CC2`?
**A.** IC50 [1]: 7.25 µM; Ratio IC50 [2]: 7.5; Activity [11]: < 10%

**Q.** Which IC50 [1] does the source give for `COc1cccc(C(=O)Nc2ccccc2OCc2cn(CCN3CCc4cc(OC)c(OC)cc4C3)nn2)c1` here?
**A.** 9.71 µM

**Q.** And the “Ratio IC50” value [2]?
**A.** 5.6

**Q.** And the Activity [11]?
**A.** < 10%

**Q.** Which results are given for `COc1cc2c(cc1OC)CN(CCn1cc(COc3ccccc3NC(=O)c3ccc(C#N)cc3)nn1)CC2`?
**A.** IC50 [1]: 14.4 µM; Ratio IC50 [2]: 3.6; Activity [11]: < 10%

**Q.** Which IC50 [12] does the source give for `COc1cccc2c1C(=O)c1c(O)c3c(c(O)c1C2=O)C[C@@](O)(C(=O)CO)C[C@@H]3O[C@H]1C[C@H](N)[C@H](O)[C@H](C)O1` [DOXORUBICIN HYDROCHLORIDE] here?
**A.** 54.2 µM

**Q.** What does the source list for `COc1ccc(C(=O)Nc2ccccc2OCc2cn(CCN3CCc4cc(OC)c(OC)cc4C3)nn2)cc1`?
**A.** IC50 [1]: 6.25 µM; Ratio IC50 [2]: 8.7; Activity [11]: < 10%
